The test system of series [1] is Plasmodium falciparum. In words: Antiplasmodial activity against chloroquine-resistant Plasmodium falciparum W2 infected in human erythrocytes. The series is classed as functional, organism-based. A digest of the protocol: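 P. falciparum W2 grown in fresh human O+ erythrocytes at 2% hematocrit in complete medium, 37 °C. Compounds tested over a 100–3.12 µM dilution series. IC50 estimated from the dose-response curve relative to drug-free control wells (100% parasite viability). Artemisinin run in parallel as control. Triplicates, at least three independent cultures (n = 3).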

A short description of series [2]: Cytotoxicity against African green monkey Vero cells after 72 hrs by MTT assay. As to conditions: chlorocebus sabaeus. The series is classed as cell-based. A digest of the protocol:
(§1)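 VERO (ATCC CCL-81) and HepG2 (ATCC HB-8065) cells were exposed for 24, 48 or 72 h to an […] dilution series from 400 to 1.56 μM. CC50 was taken from the concentration–response curve. Triplicates, with at least three independent cultures (n = 3).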

Series [3] is described as follows: Cytotoxicity against human HepG2 cells after 72 hrs by MTT assay. The series is classed as cell-based. A digest of the protocol: as §1
A short description of series [4]: Selectivity index, ratio of CC50 for human HepG2 cells to IC50 for chloroquine-resistant Plasmodium falciparum W2. In kind it is toxicity. Particulars: read-out: Ratio CC50/IC50. A digest of the protocol:
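SI = HepG2 CC50 / W2 IC50. CC50 came from HepG2 growth inhibition over a 400–1.56 µM dilution series, read at 24, 48 and 72 h. IC50 came from the W2 erythrocyte assay (100–3.12 µM range). Triplicates, at least three independent cultures.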

Series [5] has as its system Plasmodium falciparum. In words: Antiplasmodial activity against Plasmodium falciparum assessed as combination index in presence of artemisinin. The series is classed as functional. A digest of the protocol:
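Chloroquine-resistant P. falciparum W2 was grown in fresh human O+ erythrocytes at 2% hematocrit in complete medium at 37 °C. Artemisinin was co-tested with the triterpene using the one-point Chou–Talalay method, at a minimum of one combination ratio. CI is the sum of the two FICs: ≤1 synergy, 1–2 additivity, >2 antagonism. Triplicates, n = 3 independent cultures.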

In series [6] the test system is Plasmodium falciparum. In words: Antiplasmodial activity against Plasmodium falciparum assessed as potentiation of artemisinin-induced antimalarial activity by measuring dose reduction index relative to artemisinin alone. In kind it is functional.

In the case of `C[C@H]1[C@H](C)CC[C@]2(C(=O)O)CC[C@]3(C)C(=CC[C@@H]4[C@@]5(C)CC[C@H](O)C(C)(C)[C@@H]5CC[C@]43C)[C@H]12` [URSOLIC ACID], in the series with Plasmodium falciparum [1], it took 50.6 µM to reach half-maximal inhibition (IC50). The CC50 at 72 h is 99.9 µM in series [2] and 114 µM in series [3]. Also, in series [4], the selectivity ratio was determined as 2.24.
As to `C=C(C)[C@@H]1CC[C@]2(C(=O)OC)CC[C@]3(C)[C@H](CC[C@@H]4[C@@]5(C)CC[C@H](OC(C)=O)C(C)(C)[C@@H]5CC[C@]43C)[C@@H]12`, the IC50 with Plasmodium falciparum [1] is over 100 µM. The CC50 at 72 h in series [2] and in series [3] was over 400 µM in each case.
Turning to `CCCC(=O)O[C@H]1CC[C@]2(C)[C@H]3CC=C4[C@@H]5[C@@H](C)[C@H](C)CC[C@]5(C(=O)n5ccnc5)CC[C@@]4(C)[C@]3(C)CC[C@H]2C1(C)C`, the IC50 with Plasmodium falciparum [1] was found to be 10.4 µM. The 50% cytotoxic concentration (CC50) at 72 h in series [2] and in series [3] was over 400 µM each time. Also, the selectivity ratio in series [4] is over 38.5.
`C=C(C)[C@@H]1CC[C@]2(C(=O)O)CC[C@]3(C)[C@H](CC[C@@H]4[C@@]5(C)CC[C@H](OC(C)=O)C(C)(C)[C@@H]5CC[C@]43C)[C@@H]12`: half-maximal inhibition in the series with Plasmodium falciparum [1] (IC50) was put at 65.5 µM. Also, the CC50 at 72 h in series [2] and in series [3] was over 400 µM each time. In addition, the selectivity ratio in series [4] was over 6.11.
As to `C=C(C)[C@@H]1CC[C@]2(C(=O)OC)CC[C@]3(C)[C@H](CC[C@@H]4[C@@]5(C)CC[C@H](OC(=O)C(C)C)C(C)(C)[C@@H]5CC[C@]43C)[C@@H]12`, the IC50 in the series on Plasmodium falciparum [1] is over 100 µM. Further, the CC50 at 72 h in series [2] and in series [3] was over 400 µM in each case.
Compound `CC(=O)O[C@H]1CC[C@]2(C)[C@H]3CC=C4[C@@H]5[C@@H](C)[C@H](C)CC[C@]5(C(=O)n5ccnc5)CC[C@@]4(C)[C@]3(C)CC[C@H]2C1(C)C` registered an IC50 in the series on Plasmodium falciparum [1] of 50.6 µM. Besides, the CC50 at 72 h in series [2] and in series [3] was over 400 µM throughout. In addition, in series [4], the selectivity ratio is over 7.9.
In turn, `C[C@H]1[C@H](C)CC[C@]2(C(=O)O)CC[C@]3(C)C(=CC[C@@H]4[C@@]5(C)CCC(=O)C(C)(C)[C@@H]5CC[C@]43C)[C@H]12` [URSONIC ACID] had an IC50 in the series with Plasmodium falciparum [1] of 24.3 µM. Also, the CC50 at 72 h in series [2] and in series [3] was over 400 µM throughout. Besides, the selectivity ratio in series [4] was over 16.5.
As for `COC(=O)[C@]12CC[C@@H](C)[C@H](C)[C@H]1C1=CC[C@@H]3[C@@]4(C)CCC(=O)C(C)(C)[C@@H]4CC[C@@]3(C)[C@]1(C)CC2`, the IC50 with Plasmodium falciparum [1] is over 100 µM. For the same compound, the CC50 at 72 h in series [2] and in series [3] was over 400 µM in each case.
`CCCC(=O)O[C@H]1CC[C@]2(C)[C@H]3CC=C4[C@@H]5[C@@H](C)[C@H](C)CC[C@]5(C(=O)O)CC[C@@]4(C)[C@]3(C)CC[C@H]2C1(C)C`: the IC50 in the series on Plasmodium falciparum [1] worked out at 13.3 µM. The CC50 at 72 h in series [2] and in series [3] was over 400 µM in each case. Moreover, the selectivity ratio in series [4] was over 30. Besides, in the series on Plasmodium falciparum [5], the CI is 1.05. Further, the Activity_index in the series on Plasmodium falciparum [6] amounted to 7.
In the case of `C=C(C)[C@@H]1CC[C@]2(C(=O)OC)CC[C@]3(C)[C@H](CC[C@@H]4[C@@]5(C)CC[C@H](OC(=O)CCC)C(C)(C)[C@@H]5CC[C@]43C)[C@@H]12`, the IC50 in the series on Plasmodium falciparum [1] is over 100 µM. Besides, the CC50 at 72 h in series [2] and in series [3] was over 400 µM in each case.
Turning to `C=C(C)[C@@H]1CC[C@]2(C(=O)n3ccnc3)CC[C@]3(C)[C@H](CC[C@@H]4[C@@]5(C)CC[C@H](OC(=O)CCC)C(C)(C)[C@@H]5CC[C@]43C)[C@@H]12`, the IC50 with Plasmodium falciparum [1] turned out to be 57.6 µM. Moreover, the CC50 at 72 h in series [2] and in series [3] was over 400 µM in each case. In series [4], the selectivity ratio was over 6.94.
In the series on Plasmodium falciparum [1], `C=C(C)[C@@H]1CC[C@]2(C(=O)n3ccnc3)CC[C@]3(C)[C@H](CC[C@@H]4[C@@]5(C)CCC(=O)C(C)(C)[C@@H]5CC[C@]43C)[C@@H]12` came in with an IC50 of 5.2 µM. For the same compound, the CC50 at 72 h in series [2] and in series [3] was over 400 µM in each case. Further, the selectivity ratio in series [4] is over 76.8.
For `CC(=O)O[C@H]1CC[C@]2(C)[C@H]3CC=C4[C@@H]5[C@@H](C)[C@H](C)CC[C@]5(C(=O)O)CC[C@@]4(C)[C@]3(C)CC[C@H]2C1(C)C` [O-ACETYLURSOLIC ACID], in the series on Plasmodium falciparum [1], the IC50 amounted to 9.08 µM. The CC50 at 72 h in series [2] and in series [3] was over 400 µM each time. For the same compound, in series [4], the selectivity ratio was over 44.
In the series on Plasmodium falciparum [1], `C=C(C)[C@@H]1CC[C@]2(C(=O)n3ccnc3)CC[C@]3(C)[C@H](CC[C@@H]4[C@@]5(C)CC[C@H](OC(=O)C(C)C)C(C)(C)[C@@H]5CC[C@]43C)[C@@H]12` displayed an IC50 of 29.6 µM. Moreover, the CC50 at 72 h in series [2] and in series [3] was over 400 µM in each case. In series [4], the selectivity ratio was over 13.5.
Take `C=C(C)[C@@H]1CC[C@]2(C(=O)O)CC[C@]3(C)[C@H](CC[C@@H]4[C@@]5(C)CCC(=O)C(C)(C)[C@@H]5CC[C@]43C)[C@@H]12` [BETUNOLIC ACID]: in the series on Plasmodium falciparum [1], the IC50 was determined as 7.87 µM. Further, the CC50 at 72 h in series [2] is over 400 µM; in series [3], 150 µM. The selectivity ratio in series [4] came to 19.1.
`CC(C)C(=O)O[C@H]1CC[C@]2(C)[C@H]3CC=C4[C@@H]5[C@@H](C)[C@H](C)CC[C@]5(C(=O)O)CC[C@@]4(C)[C@]3(C)CC[C@H]2C1(C)C`: in the series with Plasmodium falciparum [1], the IC50 was over 100 µM. For the same compound, the CC50 at 72 h in series [2] and in series [3] was over 400 µM in each case.
Compound `CCCC(=O)O[C@H]1CC[C@]2(C)[C@H]3CC=C4[C@@H]5[C@@H](C)[C@H](C)CC[C@]5(C(=O)OC)CC[C@@]4(C)[C@]3(C)CC[C@H]2C1(C)C` gave an IC50 in the series with Plasmodium falciparum [1] of over 100 µM. Besides, the CC50 at 72 h in series [2] and in series [3] was over 400 µM each time.
The compound `C=C(C)[C@@H]1CC[C@]2(C(=O)O)CC[C@]3(C)[C@H](CC[C@@H]4[C@@]5(C)CC[C@H](OC(=O)C(C)C)C(C)(C)[C@@H]5CC[C@]43C)[C@@H]12` yielded an IC50 in the series with Plasmodium falciparum [1] of 12.1 µM. For the same compound, the CC50 at 72 h in series [2] and in series [3] was over 400 µM throughout. Further, the selectivity ratio in series [4] is over 33.
`CC(C)C(=O)O[C@H]1CC[C@]2(C)[C@H]3CC=C4[C@@H]5[C@@H](C)[C@H](C)CC[C@]5(C(=O)n5ccnc5)CC[C@@]4(C)[C@]3(C)CC[C@H]2C1(C)C` came in with an IC50 with Plasmodium falciparum [1] of 13.6 µM. Also, the CC50 at 72 h in series [2] and in series [3] was over 400 µM throughout. In addition, the selectivity ratio in series [4] is over 29.4.
The compound `C[C@@H]1CC[C@H]2[C@@H](C)C(=O)O[C@@H]3O[C@@]4(C)CC[C@@H]1[C@]32OO4` [ARTEMISININ] gave an IC50 with Plasmodium falciparum [1] of 0.0163 µM.
Compound `C[C@H]1[C@H](C)CC[C@]2(C(=O)n3ccnc3)CC[C@]3(C)C(=CC[C@@H]4[C@@]5(C)CCC(=O)C(C)(C)[C@@H]5CC[C@]43C)[C@H]12` yielded an IC50 in the series on Plasmodium falciparum [1] of 9.07 µM. Also, the CC50 at 72 h in series [2] and in series [3] was over 400 µM in each case. In series [4], the selectivity ratio is over 44.1.
`C=C(C)[C@@H]1CC[C@]2(C(=O)OC)CC[C@]3(C)[C@H](CC[C@@H]4[C@@]5(C)CCC(=O)C(C)(C)[C@@H]5CC[C@]43C)[C@@H]12` [METHYL BETULONATE]: the IC50 in the series on Plasmodium falciparum [1] was over 100 µM. The CC50 at 72 h in series [2] and in series [3] was over 400 µM throughout.
Take `C=C(C)[C@@H]1CC[C@]2(C(=O)O)CC[C@]3(C)[C@H](CC[C@@H]4[C@@]5(C)CC[C@H](O)C(C)(C)[C@@H]5CC[C@]43C)[C@@H]12` [BETULINIC ACID]: in the series with Plasmodium falciparum [1], the midpoint of inhibition, the IC50, lay at 12.8 µM. Also, the CC50 at 72 h in series [2] and in series [3] was over 400 µM in each case. Also, in series [4], the selectivity ratio is over 31.4.
With `COC(=O)[C@]12CC[C@@H](C)[C@H](C)[C@H]1C1=CC[C@@H]3[C@@]4(C)CC[C@H](OC(=O)C(C)C)C(C)(C)[C@@H]4CC[C@@]3(C)[C@]1(C)CC2`, in the series on Plasmodium falciparum [1], the IC50 was over 100 µM. Further, the CC50 at 72 h in series [2] and in series [3] was over 400 µM each time.
In the series with Plasmodium falciparum [1], `C=C(C)[C@@H]1CC[C@]2(C(=O)n3ccnc3)CC[C@]3(C)[C@H](CC[C@@H]4[C@@]5(C)CC[C@H](OC(C)=O)C(C)(C)[C@@H]5CC[C@]43C)[C@@H]12` returned an IC50 of 8.9 µM. The CC50 at 72 h in series [2] and in series [3] was over 400 µM throughout. Also, the selectivity ratio in series [4] was over 44.9.
`COC(=O)[C@]12CC[C@@H](C)[C@H](C)[C@H]1C1=CC[C@@H]3[C@@]4(C)CC[C@H](OC(C)=O)C(C)(C)[C@@H]4CC[C@@]3(C)[C@]1(C)CC2` gave an IC50 in the series with Plasmodium falciparum [1] of over 100 µM. Moreover, the CC50 at 72 h in series [2] and in series [3] was over 400 µM each time.

These data come from ChEMBL document CHEMBL4184121, “Semisynthesis, cytotoxicity, antimalarial evaluation and structure-activity relationship of two series of triterpene derivatives” (Bioorg Med Chem Lett, 2018).
